Measured values from ChEMBL document CHEMBL3808334, “Synthesis and in vitro evaluation of novel triazine analogues as anticancer agents and their interaction studies with bovine serum albumin” (Eur J Med Chem, 2016).

How the values were obtained:
Type in all cases: functional
[1] = Growth inhibition of human UACC62 cells assessed as cell growth at 10^-5 M incubated for 48 hrs by sulforhodamine B assay; conditions: UACC-62, 48 h, read-out: Activity
NCI-H226 [2] = assay: Growth inhibition of human NCI-H226 cells assessed as cell growth at 10 uM incubated for 48 hrs by sulforhodamine B assay; conditions: NCI-H226, 48 h, read-out: Activity
Malme-3M = assay: Growth inhibition of human MALME-3M cells incubated for 48 hrs by sulforhodamine B assay
Procedure, shortened: (§1)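 Cells were plated at 5,000–40,000 per well according to doubling time and preincubated 24 h at 37 °C in 5% CO2; time-zero plates were then TCA-fixed. Five concentrations (10-fold or ½-log dilutions, DMSO stock) were incubated 48 h. Cells were TCA-fixed, stained with 0.4% SRB and read at 515 nm. GI50 was taken where [(Ti−Tz)/(C−Tz)]×100 = 50.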

[3] = Growth inhibition of human renal cancer cells incubated for 48 hrs by sulforhodamine B assay; conditions: Cancer cell lines; for CC50: read-out: LC50 (the source's name)
A549 = assay: Growth inhibition of human A549/ATCC cells assessed as cell growth at 10^-5 M incubated for 48 hrs by sulforhodamine B assay; conditions: A549, 48 h, read-out: Activity
Procedure, shortened: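 Five-dose assay: five concentrations from 10-fold or ½-log serial dilutions. Cells are plated at 5,000–40,000 per well according to doubling time, grown 24 h, then exposed 48 h at 37 °C, 5% CO₂. Fixed with cold 50% TCA (final addition) for 60 min at 4 °C and stained with 0.4% SRB in 1% acetic acid. Bound dye is solubilized in 10 mM Tris base and read at 515 nm. GI₅₀ is where [(Ti−Tz)/(C−Tz)]×100 = 50, with a time-zero plate as Tz.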

SK-MEL-5 = assay: Growth inhibition of human SK-MEL-5 cells assessed as cell growth at 10^-6 M incubated for 48 hrs by sulforhodamine B assay; conditions: SK-MEL-5, 48 h, read-out: Activity
EKVX = assay: Growth inhibition of human EKVX cells assessed as cell growth at 10 uM incubated for 48 hrs by sulforhodamine B assay; conditions: read-out: Activity
Procedure, shortened: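 Primary screen at one dose (10 µM) across 60 human cancer cell lines. Readout was growth percent relative to untreated control and time-zero.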

[4] = Growth inhibition of human Caki1 cells assessed as cell growth at 10^-4 M incubated for 48 hrs by sulforhodamine B assay; conditions: CAKI-1, 48 h, read-out: Activity
Procedure, shortened: (§2)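 Cells seeded at 5,000–40,000/well according to doubling time and preincubated 24 h at 37 °C, 5% CO2. Time-zero plates were TCA-fixed. DMSO concentrate was diluted in medium with 50 µg/ml gentamicin to give five concentrations (10-fold or ½ log steps), then exposed 48 h. Cells were TCA-fixed, stained with 0.4% SRB and read at 515 nm. Percent growth was taken against time-zero and control; GI50, TGI and LC50 derived.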

NCI-H226 [5] = assay: Growth inhibition of human NCI-H226 cells incubated for 48 hrs by sulforhodamine B assay; conditions: NCI-H226, 48 h; procedure, shortened: as §1
[6] = Growth inhibition of human DU145 cells incubated for 48 hrs by sulforhodamine B assay; conditions: DU-145, 48 h; for CC50: read-out: pLC50 (the source's name) (converted); procedure, shortened: as §2
[7] = Growth inhibition of human HCT15 cells assessed as cell growth at 10^-5 M incubated for 48 hrs by sulforhodamine B assay; conditions: HCT-15, 48 h, read-out: Activity; procedure, shortened: as §2
MDA-MB-468 = assay: Growth inhibition of human MDA-MB-468 cells assessed as cell growth at 10^-6 M incubated for 48 hrs by sulforhodamine B assay; conditions: MDA-MB-468, 48 h, read-out: Activity
[8] = Growth inhibition of human OVCAR8 cells assessed as cell growth at 10^-6 M incubated for 48 hrs by sulforhodamine B assay; conditions: OVCAR-8, 48 h, read-out: Activity
[9] = Growth inhibition of human COLO205 cells assessed as cell growth at 10^-6 M incubated for 48 hrs by sulforhodamine B assay; conditions: COLO 205, 48 h, read-out: Activity; procedure, shortened: as §2
[10] = Growth inhibition of human COLO205 cells assessed as cell growth at 10^-4 M incubated for 48 hrs by sulforhodamine B assay; conditions: COLO 205, 48 h, read-out: Activity; procedure, shortened: as §2
[11] = Growth inhibition of human SKOV3 cells assessed as cell growth at 10^-5 M incubated for 48 hrs by sulforhodamine B assay; conditions: SK-OV-3, 48 h, read-out: Activity
[12] = Growth inhibition of human HCT116 cells assessed as cell growth at 10^-6 M incubated for 48 hrs by sulforhodamine B assay; conditions: HCT-116, 48 h, read-out: Activity; procedure, shortened: as §2
[13] = Growth inhibition of human TK10 cells assessed as cell growth at 10^-5 M incubated for 48 hrs by sulforhodamine B assay; conditions: TK-10, 48 h, read-out: Activity
SR [14] = assay: Growth inhibition of human SR cells incubated for 48 hrs by sulforhodamine B assay; procedure, shortened: as §1
MCF7 = assay: Growth inhibition of human MCF7 cells assessed as cell growth at 10^-7 M incubated for 48 hrs by sulforhodamine B assay; conditions: MCF7, 48 h, read-out: Activity
[15] = Growth inhibition of human SF539 cells assessed as cell growth at 10^-4 M incubated for 48 hrs by sulforhodamine B assay; conditions: SF-539, 48 h, read-out: Activity
[16] = Growth inhibition of human PC3 cells incubated for 48 hrs by sulforhodamine B assay; conditions: PC-3, 48 h; procedure, shortened: as §1
[17] = Growth inhibition of human TK10 cells incubated for 48 hrs by sulforhodamine B assay; conditions: TK-10, 48 h; procedure, shortened: as §1
[18] = Growth inhibition of human HCC2998 cells assessed as cell growth at 10^-8 M incubated for 48 hrs by sulforhodamine B assay; conditions: HCC 2998, 48 h, read-out: Activity; procedure, shortened: as §2
SR [19] = assay: Growth inhibition of human SR cells assessed as cell growth at 10^-7 M incubated for 48 hrs by sulforhodamine B assay; conditions: read-out: Activity
[20] = read-out: LC50 (the source's name)
[21] = read-out: pLC50 (the source's name) (converted)

## Fc1ccc(-c2nc(Nc3ccc(-c4nc5ccccc5[nH]4)cc3)nc(N3CCOCC3)n2)cc1
[1]
  growth at 10 µM: -70%
NCI-H226 [2]
  growth at 10 µM: 17.1%
Malme-3M; read-out: GI50
  GI50: 2.05 µM
Malme-3M; [20]
  CC50: 7.63 µM
Malme-3M; read-out: TGI
  TGI: 3.95 µM
Malme-3M; read-out: pGI50 (converted)
  GI50: 2.04 µM
Malme-3M; [21]
  CC50: 7.59 µM
Malme-3M; read-out: pTGI (converted)
  TGI: 3.98 µM
[3]
  GI50: 2.03 µM
  TGI: 7.36 µM
  CC50: 7.83 µM
A549
  growth at 10 µM: 3%
SK-MEL-5
  growth at 1 µM: 97%
EKVX
  growth at 10 µM: 7.91%
[4]
  growth at 100 µM: -29%
NCI-H226 [5]; read-out: GI50
  GI50: 3.32 µM
NCI-H226 [5]; [20]
  CC50: > 100 µM
NCI-H226 [5]; read-out: TGI
  TGI: 8.6 µM
NCI-H226 [5]; read-out: pGI50 (converted)
  GI50: 3.31 µM
NCI-H226 [5]; [21]
  CC50: > 100 µM
NCI-H226 [5]; read-out: pTGI (converted)
  TGI: 8.51 µM
[6]
  LC50 (50% net cell kill): > 100 µM
  CC50: > 100 µM
[6]; read-out: GI50
  GI50: 4.53 µM
[6]; read-out: TGI
  TGI: > 100 µM
[6]; read-out: pGI50 (converted)
  GI50: 4.57 µM
[6]; read-out: pTGI (converted)
  TGI: > 100 µM
[7]
  growth at 10 µM: -35%
MDA-MB-468
  growth at 1 µM: 106%
[8]
  growth at 1 µM: 101%
[9]
  growth at 1 µM: 92%
[10]
  growth at 100 µM: -57%
[11]
  growth at 10 µM: -35%
[12]
  growth at 1 µM: 102%
[13]
  growth at 10 µM: -7%
SR [14]; read-out: GI50
  GI50: 0.539 µM
SR [14]; [20]
  CC50: > 100 µM
SR [14]; read-out: pGI50 (converted)
  GI50: 0.537 µM
SR [14]; [21]
  CC50: > 100 µM
MCF7
  growth at 0.1 µM: 89%
[15]
  growth at 100 µM: -84%
[16]; read-out: GI50
  GI50: 2.39 µM
[16]; [20]
  CC50: > 100 µM
[16]; read-out: TGI
  TGI: 6.66 µM
[16]; read-out: pGI50 (converted)
  GI50: 2.4 µM
[16]; [21]
  CC50: > 100 µM
[16]; read-out: pTGI (converted)
  TGI: 6.61 µM
[17]; read-out: GI50
  GI50: 2.91 µM
[17]; [20]
  CC50: > 100 µM
[17]; read-out: TGI
  TGI: 8.54 µM
[17]; read-out: pGI50 (converted)
  GI50: 2.88 µM
[17]; [21]
  CC50: > 100 µM
[17]; read-out: pTGI (converted)
  TGI: 8.51 µM
[18]
  growth at 0.01 µM: 99%
SR [19]
  growth at 0.1 µM: 87%

## c1ccc2[nH]c(-c3ccc(Nc4nc(N5CCCCC5)nc(N5CCOCC5)n4)cc3)nc2c1
[1]
  growth at 10 µM: -53%
NCI-H226 [2]
  growth at 10 µM: 32.7%
Malme-3M; read-out: GI50
  GI50: 1.87 µM
Malme-3M; [20]
  CC50: 6.81 µM
Malme-3M; read-out: TGI
  TGI: 3.57 µM
Malme-3M; read-out: pGI50 (converted)
  GI50: 1.86 µM
Malme-3M; [21]
  CC50: 6.76 µM
Malme-3M; read-out: pTGI (converted)
  TGI: 3.55 µM
[3]
  GI50: 2.46 µM
  TGI: 11.8 µM
  CC50: 8.29 µM
A549
  growth at 10 µM: 2%
SK-MEL-5
  growth at 1 µM: 97%
EKVX
  growth at 10 µM: 27.7%
[4]
  growth at 100 µM: -32%
NCI-H226 [5]; read-out: GI50
  GI50: 3.2 µM
NCI-H226 [5]; [20]
  CC50: > 100 µM
NCI-H226 [5]; read-out: TGI
  TGI: 17.7 µM
NCI-H226 [5]; read-out: pGI50 (converted)
  GI50: 3.16 µM
NCI-H226 [5]; [21]
  CC50: > 100 µM
NCI-H226 [5]; read-out: pTGI (converted)
  TGI: 17.8 µM
[6]
  LC50 (50% net cell kill): > 100 µM
  CC50: > 100 µM
[6]; read-out: GI50
  GI50: 4.28 µM
[6]; read-out: TGI
  TGI: > 100 µM
[6]; read-out: pGI50 (converted)
  GI50: 4.27 µM
[6]; read-out: pTGI (converted)
  TGI: > 100 µM
[7]
  growth at 10 µM: -49%
MDA-MB-468
  growth at 1 µM: 106%
[8]
  growth at 1 µM: 93%
[9]
  growth at 1 µM: 92%
[10]
  growth at 100 µM: -69%
[11]
  growth at 10 µM: -37%
[12]
  growth at 1 µM: 95%
[13]
  growth at 10 µM: -4%
SR [14]; read-out: GI50
  GI50: 0.731 µM
SR [14]; [20]
  CC50: > 100 µM
SR [14]; read-out: TGI
  TGI: 5.73 µM
SR [14]; read-out: pGI50 (converted)
  GI50: 0.724 µM
SR [14]; [21]
  CC50: > 100 µM
SR [14]; read-out: pTGI (converted)
  TGI: 5.75 µM
MCF7
  growth at 0.1 µM: 91%
[15]
  growth at 100 µM: -76%
[16]; read-out: GI50
  GI50: 3.05 µM
[16]; [20]
  CC50: > 100 µM
[16]; read-out: TGI
  TGI: 9.13 µM
[16]; read-out: pGI50 (converted)
  GI50: 3.02 µM
[16]; [21]
  CC50: > 100 µM
[16]; read-out: pTGI (converted)
  TGI: 9.12 µM
[17]; read-out: GI50
  GI50: 3.21 µM
[17]; [20]
  CC50: > 100 µM
[17]; read-out: TGI
  TGI: 9.26 µM
[17]; read-out: pGI50 (converted)
  GI50: 3.24 µM
[17]; [21]
  CC50: > 100 µM
[17]; read-out: pTGI (converted)
  TGI: 9.33 µM
[18]
  growth at 0.01 µM: 98%
SR [19]
  growth at 0.1 µM: 88%
